The target of experiment [1] is T1, Glycogen synthase kinase-3 beta (Homo sapiens, UniProt P49841). Description: Inhibition of GSK3-beta at 10 uM by Z'-LYTE kinase assay. In a few lines:
(§1)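 Z'-LYTE fluorescence-ratio (FRET) kinase assay with GSK-3β and its peptide substrate. Relative inhibition was plotted against increasing compound concentrations and IC50 taken from the inhibition curves. […] is percent inhibition at a single 10 µM compound concentration.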
Target sequence in this assay (P49841 whole entry, looked up): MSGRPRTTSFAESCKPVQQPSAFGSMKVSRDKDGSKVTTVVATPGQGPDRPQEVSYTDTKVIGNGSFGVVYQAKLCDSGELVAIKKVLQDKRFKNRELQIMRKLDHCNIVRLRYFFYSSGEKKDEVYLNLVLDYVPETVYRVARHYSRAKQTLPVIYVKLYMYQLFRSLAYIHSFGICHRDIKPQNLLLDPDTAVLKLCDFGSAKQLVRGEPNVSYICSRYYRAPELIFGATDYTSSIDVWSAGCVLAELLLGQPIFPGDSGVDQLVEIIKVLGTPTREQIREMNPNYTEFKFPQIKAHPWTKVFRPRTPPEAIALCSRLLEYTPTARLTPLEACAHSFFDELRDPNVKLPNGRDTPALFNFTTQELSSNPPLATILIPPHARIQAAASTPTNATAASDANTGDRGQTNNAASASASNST

Experiment [2] has as its target T1, Glycogen synthase kinase-3 beta. Description: Inhibition of GSK3-beta by Z'-LYTE kinase assay. In a few lines:
as §1
Target sequence in this assay (P49841 whole entry): as the sequence (P49841 whole entry, looked up) above

Experiment [3] in a line: Inhibition of PKA. In a few lines:
(§2)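 Counter-screen kinases (PKA, CSNK2, PKC, CDK1) were run under near-identical reaction conditions per the manufacturer's instructions, each with its own suitable substrate. Values are percent inhibition at a single 100 µM compound concentration, or IC50 in µM.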

In experiment [4] the target is T2, Protein kinase C alpha type (Homo sapiens, UniProt P17252). Description: Inhibition of PKCalpha. A digest of the protocol:
as §2

The nature of experiment [5]: Inhibition of PKA at 100 uM.
Experiment [6] addresses Cyclin-dependent kinase 1 (Homo sapiens) (UniProt P06493). The experiment in a line: Inhibition of CDK1 at 100 uM.
Experiment [7] in a line: Inhibition of CSNK2 at 100 uM.
Experiment [8] has as its target T2, Protein kinase C alpha type. The experiment in a line: Inhibition of PKCalpha at 100 uM.
Experiment [9] has as its target T1, Glycogen synthase kinase-3 beta. Description: Inhibition of GSK3-beta by ATP competitive inhibition based assay. A digest of the protocol: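 GSK-3β enzyme velocity was measured with substrate across various ATP levels at increasing inhibitor concentrations. Mode of inhibition was read from Lineweaver–Burk double-reciprocal plots.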
Target sequence in this assay (P49841 whole entry, looked up): as the sequence (P49841 whole entry, looked up) above
Experiment [10] shares this target. Description: Inhibition of GSK3-beta in myoblasts assessed as beta-casein accumulation at 2 uM after 3 hrs by immunoblot. Particulars: in the assay text read “beta-catenin” for “beta-casein”. In a few lines:
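C2C12 myoblasts plated at 5 × 10⁵ were exposed to compound at 2 µM for 3 h. Cells were lysed for total protein, run on SDS–PAGE and immunoblotted with anti-β-catenin antibody.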
Target sequence in this assay (P49841 whole entry, looked up): as above

The structures appear in SMILES notation. Activity calls are given as the source filed them. The rule behind the calls is not given here.

This note sets out measurements from ChEMBL document CHEMBL1154539, “Identification of small molecules that inhibit GSK-3beta through virtual screening” (Bioorg Med Chem Lett, 2009).

The inhibition is the relative decrease from the control value, in per cent. A low value points to a weak effect. Broadly, the IC50 is the concentration needed to halve the response being measured. Higher therefore signals weaker potency in that assay.

Sequence of Cyclin-dependent kinase 1 (Homo sapiens) (P06493 whole entry, looked up): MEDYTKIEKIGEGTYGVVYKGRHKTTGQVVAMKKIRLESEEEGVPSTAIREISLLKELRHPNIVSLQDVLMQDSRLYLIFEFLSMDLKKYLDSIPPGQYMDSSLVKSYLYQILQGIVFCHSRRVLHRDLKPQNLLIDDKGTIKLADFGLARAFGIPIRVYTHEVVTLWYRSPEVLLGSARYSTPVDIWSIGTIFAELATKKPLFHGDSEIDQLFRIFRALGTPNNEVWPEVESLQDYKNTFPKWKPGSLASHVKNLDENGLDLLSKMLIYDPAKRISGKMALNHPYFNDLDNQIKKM

With `CCOC(=O)Cn1sc(=O)n(CC(=O)N2CCCCC2)c1=O`, the inhibition in [1] turned out to be 65%; in experiment [5], 75%; in experiment [6] it was 15%; in [7], 21%; in experiment [8], 93%. Further, the IC50 is 0.539 µM in experiment [2], 17 µM in [3] and 4.1 µM in [4].
Take `O=c1sn(CCc2ccccc2)c(=O)n1Cc1ccc(F)cc1`: the inhibition in experiment [1] was found to be 80%; in experiment [5] it was 20%; in [6], 20%; in experiment [7], 31%; in experiment [8], 51%. Moreover, the figures for the IC50 in experiment [2] and in experiment [4] were 1.86 µM and 38.7 µM, respectively.
Consider `CCOC(=O)Cn1sc(=O)n(-c2ccc(C(=O)OCC)cc2)c1=O`, for which the inhibition came out at 75% in experiment [1]; 81% in [5]; 12% in experiment [6]; 36% in experiment [7]; 78% in [8]. Also, the results for the IC50 in [2], in experiment [3] and in experiment [4] were 1.01 µM, 6.9 µM and 48.3 µM, respectively.
For `O=c1sn(-c2ccccc2)c(=O)n1CCCl`, the inhibition in experiment [1] was 74%; in experiment [5], 35%; in experiment [6] it was 0%; in experiment [7] it was 17%; in experiment [8] it was 84%. Further, the IC50 in experiment [2] was 0.548 µM; in experiment [4], 5.8 µM. Further, the result in experiment [9] was Active.
Consider `CCn1sc(=O)n(Cc2ccccc2)c1=O`, for which the inhibition in experiment [1] was 65%; in experiment [5], 30%; in experiment [6] it was 15%; in experiment [7] it was 30%; in experiment [8], 88%. The IC50 is 7.15 µM in experiment [2] and 13.8 µM in experiment [4].
For the molecule `CCOC(=O)Cn1sc(=O)n(-c2cccc(C(=O)OCC)c2)c1=O`, the inhibition in experiment [1] came to 84%; in [5] it was 87%; in experiment [6], 18%; in experiment [7] it was 21%; in experiment [8] it was 89%. Moreover, the 50% inhibitory concentration (IC50) turned out to be 0.467 µM in experiment [2], 2.2 µM in experiment [3] and 5.3 µM in [4]. Further, the result in experiment [9] and in experiment [10] was Active.
